Data from ChEMBL document CHEMBL2040757, “New N-arylamino biquinoline derivatives: synthesis, antimicrobial, antituberculosis, and antimalarial evaluation” (Eur J Med Chem, 2012).
Converted amounts (≈) assume the structure as drawn.

Experiments:
[1] = test system: Mycobacterium tuberculosis; assay: Growth inhibition of Mycobacterium tuberculosis H37Rv at 6.25 ug/mL after 12 to 28 days relative to control; type: functional
Bacillus subtilis = assay: Antibacterial activity against Bacillus subtilis MTCC 441 by broth microdilution method; type: functional
Method in brief: (§1)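 Broth microdilution per NCCLS, with serial dilutions in Mueller Hinton broth and DMSO as diluent. Tubes were incubated overnight at 37 °C. MIC was the lowest concentration giving no visible growth, with the control organism's MIC read to verify concentrations. Tubes without growth were subcultured overnight at 37 °C to judge bacteriostatic versus bactericidal action.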

Clostridium tetani = assay: Antibacterial activity against Clostridium tetani MTCC 449 by broth microdilution method; type: functional
Streptococcus pneumoniae = assay: Antibacterial activity against Streptococcus pneumoniae MTCC 1936 by broth microdilution method; type: functional; method in brief: as §1
Escherichia coli = assay: Antibacterial activity against Escherichia coli MTCC 443 by broth microdilution method; type: functional; method in brief: as §1
Salmonella typhi = assay: Antibacterial activity against Salmonella typhi MTCC 98 by broth microdilution method; type: functional, Salmonella enterica subsp. enterica serovar Typhi; conditions: Salmonella enterica
Vibrio cholerae = assay: Antibacterial activity against Vibrio cholerae MTCC 3906 by broth microdilution method; type: functional
Aspergillus fumigatus = assay: Antifungal activity against Aspergillus fumigatus MTCC 3008 by broth microdilution method; type: functional
Candida albicans = assay: Antifungal activity against Candida albicans MTCC 227 by broth microdilution method; type: functional
Plasmodium falciparum = assay: Antimalarial activity against trophozoite stage of chloroquine-sensitive Plasmodium falciparum 3D7 infected in human erythrocytes after 48 hrs; type: functional, organism-based; conditions: 3D7, 48 h
Method in brief: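 Parasites were kept in continuous culture in A+ human erythrocytes in RPMI with 10% human serum. Sorbitol-synchronized trophozoites at 1–2% parasitaemia and 2.5% haematocrit were exposed to serial dilutions (maximum 1 mg/ml; 0.02% final DMSO) for 48 h at 37 °C. Growth inhibition was measured; chloroquine and quinine served as positive controls. IC50 came from duplicate experiments.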

Compound	inhibition at 6.25 µg/mL [1] [%]	MIC (Bacillus subtilis) [µg/mL]	MIC (Clostridium tetani) [µg/mL]	MIC (Streptococcus pneumoniae) [µg/mL]	MIC (Escherichia coli) [µg/mL]	MIC (Salmonella typhi) [µg/mL]	MIC (Vibrio cholerae) [µg/mL]	MIC (Aspergillus fumigatus) [µg/mL]	MIC (Candida albicans) [µg/mL]	IC50 (Plasmodium falciparum) [µg/mL]
CO[C@H]1/C=C/O[C@@]2(C)Oc3c(C)c(O)c4c(O)c(c(/C=N/N5CCN(C)CC5)c(O)c4c3C2=O)NC(=O)/C(C)=C\C=C\[C@H](C)[C@H](O)[C@@H](C)[C@@H](O)[C@@H](C)[C@H](OC(C)=O)[C@@H]1C [RIFAMPIN]	98	–	–	–	–	–	–	–	–	–
COc1ccc(NN2C(N)=C(C#N)C(c3cc4cc(Cl)ccc4nc3Cl)C3=C2CC(C)(C)CC3=O)cc1 (stereo not drawn)	22	250 (≈ 468 µM)	200 (≈ 374 µM)	250 (≈ 468 µM)	250 (≈ 468 µM)	200 (≈ 374 µM)	250 (≈ 468 µM)	> 1000	100 (≈ 187 µM)	0.026 (≈ 0.0486 µM)
O=C(O)c1cn(C2CC2)c2cc(N3CCNCC3)c(F)cc2c1=O [CIPROFLOXACIN]	–	–	–	50 (≈ 151 µM)	25 (≈ 75.4 µM)	25 (≈ 75.4 µM)	25 (≈ 75.4 µM)	–	–	–
CC1(C)CC(=O)C2=C(C1)N(Nc1ccc(Br)cc1)C(N)=C(C#N)C2c1cc2cc(Cl)ccc2nc1Cl (stereo not drawn)	85	250 (≈ 429 µM)	250 (≈ 429 µM)	200 (≈ 343 µM)	100 (≈ 171 µM)	250 (≈ 429 µM)	250 (≈ 429 µM)	500 (≈ 857 µM)	1000 (≈ 1710 µM)	0.08 (≈ 0.137 µM)
Cc1ccc2nc(Cl)c(C3C(C#N)=C(N)N(Nc4ccc(Br)cc4)C4=C3C(=O)CC(C)(C)C4)cc2c1 (stereo not drawn)	47	200 (≈ 355 µM)	250 (≈ 444 µM)	250 (≈ 444 µM)	250 (≈ 444 µM)	250 (≈ 444 µM)	250 (≈ 444 µM)	> 1000	250 (≈ 444 µM)	0.012 (≈ 0.0213 µM)
Cc1ccc2nc(Cl)c(C3C(C#N)=C(N)N(Nc4ccc(Cl)cc4)C4=C3C(=O)CC(C)(C)C4)cc2c1 (stereo not drawn)	15	500 (≈ 964 µM)	250 (≈ 482 µM)	250 (≈ 482 µM)	100 (≈ 193 µM)	200 (≈ 386 µM)	200 (≈ 386 µM)	1000 (≈ 1930 µM)	500 (≈ 964 µM)	0.008 (≈ 0.0154 µM)
COc1ccc2nc(Cl)c(C3C(C#N)=C(N)N(Nc4ccc(Br)cc4)C4=C3C(=O)CC(C)(C)C4)cc2c1 (stereo not drawn)	17	250 (≈ 432 µM)	200 (≈ 345 µM)	250 (≈ 432 µM)	200 (≈ 345 µM)	125 (≈ 216 µM)	200 (≈ 345 µM)	500 (≈ 864 µM)	1000 (≈ 1730 µM)	0.014 (≈ 0.0242 µM)
Cc1ccc2nc(Cl)c(C3C(C#N)=C(N)N(Nc4ccc(F)cc4)C4=C3C(=O)CC(C)(C)C4)cc2c1 (stereo not drawn)	33	250 (≈ 498 µM)	200 (≈ 398 µM)	250 (≈ 498 µM)	250 (≈ 498 µM)	250 (≈ 498 µM)	200 (≈ 398 µM)	1000 (≈ 1990 µM)	1000 (≈ 1990 µM)	0.047 (≈ 0.0936 µM)
Cc1ccc(NN2C(N)=C(C#N)C(c3cc4cc(Cl)ccc4nc3Cl)C3=C2CC(C)(C)CC3=O)cc1 (stereo not drawn)	72	500 (≈ 964 µM)	250 (≈ 482 µM)	500 (≈ 964 µM)	250 (≈ 482 µM)	250 (≈ 482 µM)	250 (≈ 482 µM)	500 (≈ 964 µM)	500 (≈ 964 µM)	0.014 (≈ 0.027 µM)
CC1(C)CC(=O)C2=C(C1)N(Nc1ccccc1)C(N)=C(C#N)C2c1cc2cc(Cl)ccc2nc1Cl (stereo not drawn)	5	1000 (≈ 1980 µM)	1000 (≈ 1980 µM)	1000 (≈ 1980 µM)	200 (≈ 396 µM)	250 (≈ 496 µM)	1000 (≈ 1980 µM)	1000 (≈ 1980 µM)	1000 (≈ 1980 µM)	0.21 (≈ 0.416 µM)
CC1(C)S[C@@H]2[C@H](NC(=O)[C@H](N)c3ccccc3)C(=O)N2[C@H]1C(=O)O [AMPICILLIN]	–	250 (≈ 715 µM)	250 (≈ 715 µM)	100 (≈ 286 µM)	100 (≈ 286 µM)	100 (≈ 286 µM)	100 (≈ 286 µM)	–	–	–
COc1ccc(NN2C(N)=C(C#N)C(c3cc4cc(C)ccc4nc3Cl)C3=C2CC(C)(C)CC3=O)cc1 (stereo not drawn)	3	200 (≈ 389 µM)	500 (≈ 973 µM)	100 (≈ 195 µM)	250 (≈ 486 µM)	500 (≈ 973 µM)	500 (≈ 973 µM)	> 1000	> 1000	0.54 (≈ 1.05 µM)
COc1ccc2nc(Cl)c(C3C(C#N)=C(N)N(Nc4ccc(C)cc4)C4=C3C(=O)CC(C)(C)C4)cc2c1 (stereo not drawn)	50	200 (≈ 389 µM)	100 (≈ 195 µM)	200 (≈ 389 µM)	150 (≈ 292 µM)	200 (≈ 389 µM)	200 (≈ 389 µM)	500 (≈ 973 µM)	500 (≈ 973 µM)	0.19 (≈ 0.37 µM)
COc1ccc(NN2C(N)=C(C#N)C(c3cc4cc(OC)ccc4nc3Cl)C3=C2CC(C)(C)CC3=O)cc1 (stereo not drawn)	7	200 (≈ 377 µM)	200 (≈ 377 µM)	25 (≈ 47.2 µM)	100 (≈ 189 µM)	50 (≈ 94.3 µM)	62.5 (≈ 118 µM)	500 (≈ 943 µM)	500 (≈ 943 µM)	0.019 (≈ 0.0358 µM)
CC1(C)CC(=O)C2=C(C1)N(Nc1ccc(F)cc1)C(N)=C(C#N)C2c1cc2ccccc2nc1Cl (stereo not drawn)	62	500 (≈ 1020 µM)	200 (≈ 410 µM)	500 (≈ 1020 µM)	200 (≈ 410 µM)	200 (≈ 410 µM)	200 (≈ 410 µM)	1000 (≈ 2050 µM)	1000 (≈ 2050 µM)	0.027 (≈ 0.0553 µM)
Cc1ccc2nc(Cl)c(C3C(C#N)=C(N)N(Nc4ccccc4)C4=C3C(=O)CC(C)(C)C4)cc2c1 (stereo not drawn)	12	500 (≈ 1030 µM)	500 (≈ 1030 µM)	250 (≈ 517 µM)	100 (≈ 207 µM)	200 (≈ 413 µM)	250 (≈ 517 µM)	> 1000	500 (≈ 1030 µM)	0.15 (≈ 0.31 µM)
COc1ccc(NN2C(N)=C(C#N)C(c3cc4ccccc4nc3Cl)C3=C2CC(C)(C)CC3=O)cc1 (stereo not drawn)	44	500 (≈ 1000 µM)	250 (≈ 500 µM)	200 (≈ 400 µM)	250 (≈ 500 µM)	200 (≈ 400 µM)	250 (≈ 500 µM)	> 1000	> 1000	0.025 (≈ 0.05 µM)
C=C[C@H]1CN2CC[C@H]1C[C@H]2[C@H](O)c1ccnc2ccc(OC)cc12 [QUININE]	–	–	–	–	–	–	–	–	–	0.268 (≈ 0.826 µM)
CC1(C)CC(=O)C2=C(C1)N(Nc1ccc(Cl)cc1)C(N)=C(C#N)C2c1cc2cc(Cl)ccc2nc1Cl (stereo not drawn)	87	200 (≈ 371 µM)	200 (≈ 371 µM)	200 (≈ 371 µM)	62.5 (≈ 116 µM)	100 (≈ 186 µM)	100 (≈ 186 µM)	> 1000	> 1000	0.028 (≈ 0.052 µM)
CC1(C)CC(=O)C2=C(C1)N(Nc1ccc(F)cc1)C(N)=C(C#N)C2c1cc2cc(Cl)ccc2nc1Cl (stereo not drawn)	65	100 (≈ 191 µM)	500 (≈ 957 µM)	200 (≈ 383 µM)	250 (≈ 479 µM)	500 (≈ 957 µM)	125 (≈ 239 µM)	> 1000	500 (≈ 957 µM)	0.154 (≈ 0.295 µM)
CC1(C)CC(=O)C2=C(C1)N(Nc1ccc(Br)cc1)C(N)=C(C#N)C2c1cc2ccccc2nc1Cl (stereo not drawn)	33	200 (≈ 364 µM)	500 (≈ 911 µM)	100 (≈ 182 µM)	250 (≈ 455 µM)	250 (≈ 455 µM)	100 (≈ 182 µM)	> 1000	> 1000	0.54 (≈ 0.984 µM)
COc1ccc2nc(Cl)c(C3C(C#N)=C(N)N(Nc4ccccc4)C4=C3C(=O)CC(C)(C)C4)cc2c1 (stereo not drawn)	80	250 (≈ 500 µM)	500 (≈ 1000 µM)	250 (≈ 500 µM)	250 (≈ 500 µM)	250 (≈ 500 µM)	500 (≈ 1000 µM)	500 (≈ 1000 µM)	250 (≈ 500 µM)	0.22 (≈ 0.44 µM)
O=C(N[C@H](CO)[C@H](O)c1ccc([N+](=O)[O-])cc1)C(Cl)Cl [CHLORAMPHENICOL]	–	50 (≈ 155 µM)	50 (≈ 155 µM)	50 (≈ 155 µM)	50 (≈ 155 µM)	50 (≈ 155 µM)	50 (≈ 155 µM)	–	–	–
CCn1cc(C(=O)O)c(=O)c2cc(F)c(N3CCNCC3)cc21 [NORFLOXACIN]	–	100 (≈ 313 µM)	50 (≈ 157 µM)	10 (≈ 31.3 µM)	10 (≈ 31.3 µM)	10 (≈ 31.3 µM)	10 (≈ 31.3 µM)	–	–	–
CC1(C)CC(=O)C2=C(C1)N(Nc1ccccc1)C(N)=C(C#N)C2c1cc2ccccc2nc1Cl (stereo not drawn)	8	200 (≈ 426 µM)	250 (≈ 532 µM)	200 (≈ 426 µM)	200 (≈ 426 µM)	250 (≈ 532 µM)	250 (≈ 532 µM)	> 1000	500 (≈ 1060 µM)	0.015 (≈ 0.0319 µM)
Cc1ccc(NN2C(N)=C(C#N)C(c3cc4ccccc4nc3Cl)C3=C2CC(C)(C)CC3=O)cc1 (stereo not drawn)	8	250 (≈ 517 µM)	250 (≈ 517 µM)	500 (≈ 1030 µM)	200 (≈ 413 µM)	200 (≈ 413 µM)	250 (≈ 517 µM)	500 (≈ 1030 µM)	500 (≈ 1030 µM)	0.005 (≈ 0.0103 µM)
Cc1ccc(NN2C(N)=C(C#N)C(c3cc4cc(C)ccc4nc3Cl)C3=C2CC(C)(C)CC3=O)cc1 (stereo not drawn)	32	200 (≈ 402 µM)	250 (≈ 502 µM)	200 (≈ 402 µM)	500 (≈ 1000 µM)	500 (≈ 1000 µM)	500 (≈ 1000 µM)	500 (≈ 1000 µM)	500 (≈ 1000 µM)	0.22 (≈ 0.442 µM)
COC1=CC(=O)C[C@@H](C)[C@]12Oc1c(Cl)c(OC)cc(OC)c1C2=O [GRISEOFULVIN]	–	–	–	–	–	–	–	100 (≈ 283 µM)	500 (≈ 1420 µM)	–
NYSTATIN	–	–	–	–	–	–	–	100	100	–
